According to ChEMBL document CHEMBL4020742, “Design and optimization of purine derivatives as in vivo active PDE10A inhibitors” (Bioorg Med Chem, 2017):
The source made the active and inactive calls. The rule behind the calls is not given here.

Legend:
[1] = tested on: Rattus norvegicus; experiment: Antipsychotic activity in Sprague-Dawley rat assessed as inhibition of PCP-induced hyperlocomotion at 10 mg/kg, po pretreated for 30 mins followed by PCP addition measured after 5 mins for 1.5 hrs by open field test; type: functional, organism-based
Outline: (§1)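 Male SD rats (200-250 g), acclimated at least 1 week. Drug was given p.o. in sterile saline with 0.5% Tween 80 and 0.2% CMC-sodium, 30 min before PCP 5 mg/kg i.p. Rats were placed in a 40×40×45 cm open-field arena 5 min after PCP and video-tracked for 90 min. Read-out was total distance travelled, reported as mean ± SEM.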

[2] = target: T1, CYP2C19 (Homo sapiens, UniProt P33261); experiment: (§2) […] of CYP2C19 in human microsomes at 10 uM using mephenytoin as substrate preincubated for 5 mins followed by NADPH addition measured 20 mins relative to control; type: ADME; settings: human microsomes, probe mephenytoin, read-out: TDI
[3] = target: T2, Cytochrome P450 2C9 (Homo sapiens, UniProt P11712); experiment: (§3) Inhibition of CYP2C9 in human microsomes at 10 uM using diclofenac as substrate preincubated for 5 mins followed by NADPH addition measured 20 mins relative to control; type: ADME; settings: microsomes, 20 min, 10 µM
Outline: (§4)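 Pooled human microsomes (0.2 mg/mL) in 100 mM phosphate pH 7.4 with a probe cocktail: midazolam 10 µM, dextromethorphan 10 µM, diclofenac 20 µM, phenacetin 100 µM, mephenytoin 100 µM. Test compound was 10 µM; organic solvent was under 1%. After 5 min preincubation at 37 °C, 1 mmol/L NADPH was added and the reaction ran 20 min, keeping substrate conversion below 20%. Metabolite formation was expressed relative to PBS control.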

[4] = Half life in mouse liver microsomes at 1 uM preincubated for 5 mins followed by NADPH addition measured up to 30 mins by LC-MS/MS analysis; type: ADME, microsome
Outline: (§5)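 Liver microsomes (0.5 mg/mL) plus 1 µM compound were preincubated 5 min at 37 °C in 0.1 M phosphate buffer pH 7.4 containing EDTA and MgCl₂. NADPH started the reaction. Samples at 0, 5, 10 and 30 min were quenched with cold acetonitrile containing tinidazole internal standard and centrifuged. Parent remaining was quantified by LC/MS/MS.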

[5] = target: T3, cAMP and cAMP-inhibited cGMP 3',5'-cyclic phosphodiesterase 10A (Homo sapiens, UniProt Q9Y233); experiment: (§6) Inhibition of recombinant human N-terminal GST-tagged PDE10A1 (2 to 789 residues) expressed in baculovirus infected Sf9 cells using fluorescein-labeled cAMP as substrate preincubated for 15 mins followed by substrate addition measured after 30 mins by IMAP fluorescence polarization assay
Outline: (§7)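 Recombinant PDE4A1A, PDE2A1 or PDE10A1 was incubated with compound (1% DMSO, duplicate) for 15 min at RT. Fluorescein-cAMP was then added for 30 min at RT, and the reaction was stopped with IMAP binding reagent (1 h, dark). FP was read at Ex485/Em535. Inhibition was set against no-enzyme and DMSO controls. IC50 came from a four-parameter logistic fit; values are the mean of at least two measurements.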

[6] = tested on: Rattus norvegicus; experiment: Antipsychotic activity in Sprague-Dawley rat assessed as inhibition of PCP-induced hyperlocomotion at 50 mg/kg, po pretreated for 30 mins followed by PCP addition measured after 5 mins for 1.5 hrs by open field test; type: functional, organism-based; outline: as §1
[7] = target: T4, Cytochrome P450 2C19 (Homo sapiens, UniProt P33261); experiment: (§8) Inhibition of CYP2C19 in human microsomes at 10 uM using mephenytoin as substrate preincubated for 5 mins followed by NADPH addition measured 20 mins relative to control; type: ADME; settings: microsomes, 20 min, 10 µM; outline: as §4
[8] = target: T5, CYP1A2 (Homo sapiens, UniProt P05177); experiment: Time-dependent inhibition of CYP1A2 in human microsomes at 10 uM using phenacetin as substrate preincubated for 5 mins followed by NADPH addition measured 20 mins relative to control; type: ADME; settings: human microsomes, probe phenacetin, read-out: TDI
T5 sequence (P05177 whole entry): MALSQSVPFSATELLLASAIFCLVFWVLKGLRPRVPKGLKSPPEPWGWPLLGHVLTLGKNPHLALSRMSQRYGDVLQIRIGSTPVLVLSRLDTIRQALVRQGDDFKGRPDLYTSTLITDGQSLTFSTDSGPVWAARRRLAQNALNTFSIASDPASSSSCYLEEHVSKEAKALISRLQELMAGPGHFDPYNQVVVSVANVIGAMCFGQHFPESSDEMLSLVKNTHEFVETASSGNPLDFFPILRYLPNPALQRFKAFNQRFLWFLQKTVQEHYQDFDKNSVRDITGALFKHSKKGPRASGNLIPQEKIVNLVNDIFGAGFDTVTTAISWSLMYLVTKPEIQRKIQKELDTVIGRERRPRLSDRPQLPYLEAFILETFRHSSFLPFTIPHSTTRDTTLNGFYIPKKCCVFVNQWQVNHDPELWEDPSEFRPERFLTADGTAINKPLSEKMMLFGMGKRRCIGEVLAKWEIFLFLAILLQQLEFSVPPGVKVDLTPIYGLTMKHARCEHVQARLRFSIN

[9] = target: T5, CYP1A2; experiment: Inhibition of CYP1A2 in human microsomes at 10 uM using phenacetin as substrate preincubated for 5 mins followed by NADPH addition measured 20 mins relative to control; type: ADME; settings: probe phenacetin, read-out: TDI; outline: as §4
[10] = target: T6, CYP3A4 (Homo sapiens, UniProt P08684); experiment: (§9) Time-dependent inhibition of CYP3A4 in human microsomes at 10 uM using midazolam as substrate preincubated for 5 mins followed by NADPH addition measured 20 mins relative to control; type: ADME; settings: human microsomes, probe midazolam, read-out: TDI
[11] = tested on: Rattus norvegicus; experiment: Antipsychotic activity in Sprague-Dawley rat assessed as inhibition of PCP-induced prepulse inhibition deficit at 10 mg/kg, po pretreated for 30 mins followed by PCP addition measured after 5 mins to 10 mins; type: functional, organism-based
Outline: (§10)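 Male SD rats (200-250 g) were dosed p.o. in saline with 0.5% Tween 80 and 0.2% CMC-sodium, 30 min before PCP 5 mg/kg i.p. Acoustic startle PPI was tested in startle chambers 5-10 min after PCP. Startle magnitude was the mean of pulse-alone trials. n = 11-16 per group; mean ± SEM; ANOVA with post hoc tests.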

[12] = Half life in human liver microsomes at 1 uM preincubated for 5 mins followed by NADPH addition measured up to 30 mins by LC-MS/MS analysis; type: ADME, microsome; outline: as §5
[13] = target: T7, Cytochrome P450 2D6 (Homo sapiens, UniProt P10635); experiment: (§11) Inhibition of CYP2D6 in human microsomes at 10 uM using dextromethorphan as substrate preincubated for 5 mins followed by NADPH addition measured 20 mins relative to control; type: ADME; settings: microsomes, 20 min, 10 µM; outline: as §4
[14] = target: PDE2A1 (Homo sapiens, UniProt O00408); experiment: as §6, with “FLAG-tagged PDE2A1” for “GST-tagged PDE10A1”, “941” for “789”, “cells at 1 uM” for “cells”, “assay relative to control” for “assay”; settings: probe fluorescein-labeled cAMP; outline: as §7
[15] = target: T2, Cytochrome P450 2C9; experiment: (§12) […] of CYP2C9 in human microsomes at 10 uM using diclofenac as substrate preincubated for 5 mins followed by NADPH addition measured 20 mins relative to control; type: ADME; settings: microsomes, 20 min, 10 µM
[16] = target: T6, CYP3A4; experiment: (§13) Inhibition of CYP3A4 in human microsomes at 10 uM using midazolam as substrate preincubated for 5 mins followed by NADPH addition measured 20 mins relative to control; type: ADME; settings: human microsomes, probe midazolam, read-out: TDI; outline: as §4
[17] = target: T3, cAMP and cAMP-inhibited cGMP 3',5'-cyclic phosphodiesterase 10A; experiment: as §6, with “cells at 5 uM” for “cells”, “assay relative to control” for “assay”; outline: as §7
[18] = tested on: Rattus norvegicus; experiment: Antipsychotic activity in Sprague-Dawley rat assessed as inhibition of PCP-induced prepulse inhibition deficit at 50 mg/kg, po pretreated for 30 mins followed by PCP addition measured after 5 mins to 10 mins; type: functional, organism-based; outline: as §10
[19] = target: T8, CYP2D6 (Homo sapiens, UniProt P10635); experiment: (§14) […] of CYP2D6 in human microsomes at 10 uM using dextromethorphan as substrate preincubated for 5 mins followed by NADPH addition measured 20 mins relative to control; type: ADME; settings: human microsomes, probe dextromethorphan, read-out: TDI
[20] = target: T9, CYP2C9 (Homo sapiens, UniProt P11712); experiment: as §3; type: ADME; settings: human microsomes, probe diclofenac, read-out: TDI; outline: as §4
[21] = target: T1, CYP2C19; experiment: as §8; type: ADME; settings: human microsomes, probe mephenytoin, read-out: TDI; outline: as §4
[22] = target: T10, Cytochrome P450 3A4 (Homo sapiens, UniProt P08684); experiment: as §9; type: ADME; settings: microsomes, 20 min, 10 µM
[23] = target: T8, CYP2D6; experiment: as §11; type: ADME; settings: human microsomes, probe dextromethorphan, read-out: TDI; outline: as §4
[24] = target: T9, CYP2C9; experiment: as §12; type: ADME; settings: human microsomes, probe diclofenac, read-out: TDI
[25] = target: T4, Cytochrome P450 2C19; experiment: as §2; type: ADME; settings: microsomes, 20 min, 10 µM
[26] = target: T10, Cytochrome P450 3A4; experiment: as §13; type: ADME; settings: microsomes, 20 min, 10 µM; outline: as §4
[27] = target: T7, Cytochrome P450 2D6; experiment: as §14; type: ADME; settings: microsomes, 20 min, 10 µM

T1 sequence (P33261 whole entry): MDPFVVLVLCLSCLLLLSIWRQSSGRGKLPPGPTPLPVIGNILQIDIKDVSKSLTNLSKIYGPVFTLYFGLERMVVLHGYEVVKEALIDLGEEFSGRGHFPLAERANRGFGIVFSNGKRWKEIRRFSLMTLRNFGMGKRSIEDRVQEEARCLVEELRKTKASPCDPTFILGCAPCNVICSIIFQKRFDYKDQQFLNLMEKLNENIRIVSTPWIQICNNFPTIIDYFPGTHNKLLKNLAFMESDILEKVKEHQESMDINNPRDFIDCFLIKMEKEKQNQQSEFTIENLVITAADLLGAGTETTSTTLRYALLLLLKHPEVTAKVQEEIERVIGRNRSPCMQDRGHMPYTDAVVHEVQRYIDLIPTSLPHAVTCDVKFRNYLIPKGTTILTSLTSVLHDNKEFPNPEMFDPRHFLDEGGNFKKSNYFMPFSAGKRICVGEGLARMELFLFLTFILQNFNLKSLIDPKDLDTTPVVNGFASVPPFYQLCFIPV
T6 sequence (P08684 whole entry): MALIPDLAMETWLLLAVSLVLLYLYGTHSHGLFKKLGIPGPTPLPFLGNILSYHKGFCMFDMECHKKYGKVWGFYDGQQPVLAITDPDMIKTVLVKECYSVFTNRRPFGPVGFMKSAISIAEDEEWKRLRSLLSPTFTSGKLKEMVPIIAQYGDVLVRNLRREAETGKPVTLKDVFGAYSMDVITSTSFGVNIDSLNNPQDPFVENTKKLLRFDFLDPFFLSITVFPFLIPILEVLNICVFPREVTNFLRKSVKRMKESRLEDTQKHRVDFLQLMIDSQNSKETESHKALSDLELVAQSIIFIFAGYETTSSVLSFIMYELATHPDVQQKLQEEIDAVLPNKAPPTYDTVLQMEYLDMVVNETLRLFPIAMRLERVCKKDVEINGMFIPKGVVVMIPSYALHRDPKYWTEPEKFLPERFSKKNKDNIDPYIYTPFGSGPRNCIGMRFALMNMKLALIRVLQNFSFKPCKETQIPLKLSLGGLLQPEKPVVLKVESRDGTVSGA
T10 sequence (P08684 whole entry): as above
T9 sequence (P11712 whole entry): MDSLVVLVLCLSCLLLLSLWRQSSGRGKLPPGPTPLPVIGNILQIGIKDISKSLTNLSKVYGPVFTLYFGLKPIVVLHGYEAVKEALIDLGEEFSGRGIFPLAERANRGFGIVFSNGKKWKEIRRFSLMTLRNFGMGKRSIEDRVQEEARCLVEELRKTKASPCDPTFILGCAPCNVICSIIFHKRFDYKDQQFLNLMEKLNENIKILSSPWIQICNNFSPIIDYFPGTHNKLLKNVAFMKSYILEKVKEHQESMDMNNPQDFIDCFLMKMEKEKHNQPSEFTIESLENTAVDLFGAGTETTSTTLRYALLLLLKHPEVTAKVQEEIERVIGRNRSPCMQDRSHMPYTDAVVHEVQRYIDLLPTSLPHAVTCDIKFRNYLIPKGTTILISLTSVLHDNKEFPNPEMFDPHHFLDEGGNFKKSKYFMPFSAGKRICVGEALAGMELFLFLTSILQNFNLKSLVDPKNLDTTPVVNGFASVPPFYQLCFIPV
T2 sequence (P11712 whole entry): as above
T3 sequence (Q9Y233 whole entry, the tested form may be a part): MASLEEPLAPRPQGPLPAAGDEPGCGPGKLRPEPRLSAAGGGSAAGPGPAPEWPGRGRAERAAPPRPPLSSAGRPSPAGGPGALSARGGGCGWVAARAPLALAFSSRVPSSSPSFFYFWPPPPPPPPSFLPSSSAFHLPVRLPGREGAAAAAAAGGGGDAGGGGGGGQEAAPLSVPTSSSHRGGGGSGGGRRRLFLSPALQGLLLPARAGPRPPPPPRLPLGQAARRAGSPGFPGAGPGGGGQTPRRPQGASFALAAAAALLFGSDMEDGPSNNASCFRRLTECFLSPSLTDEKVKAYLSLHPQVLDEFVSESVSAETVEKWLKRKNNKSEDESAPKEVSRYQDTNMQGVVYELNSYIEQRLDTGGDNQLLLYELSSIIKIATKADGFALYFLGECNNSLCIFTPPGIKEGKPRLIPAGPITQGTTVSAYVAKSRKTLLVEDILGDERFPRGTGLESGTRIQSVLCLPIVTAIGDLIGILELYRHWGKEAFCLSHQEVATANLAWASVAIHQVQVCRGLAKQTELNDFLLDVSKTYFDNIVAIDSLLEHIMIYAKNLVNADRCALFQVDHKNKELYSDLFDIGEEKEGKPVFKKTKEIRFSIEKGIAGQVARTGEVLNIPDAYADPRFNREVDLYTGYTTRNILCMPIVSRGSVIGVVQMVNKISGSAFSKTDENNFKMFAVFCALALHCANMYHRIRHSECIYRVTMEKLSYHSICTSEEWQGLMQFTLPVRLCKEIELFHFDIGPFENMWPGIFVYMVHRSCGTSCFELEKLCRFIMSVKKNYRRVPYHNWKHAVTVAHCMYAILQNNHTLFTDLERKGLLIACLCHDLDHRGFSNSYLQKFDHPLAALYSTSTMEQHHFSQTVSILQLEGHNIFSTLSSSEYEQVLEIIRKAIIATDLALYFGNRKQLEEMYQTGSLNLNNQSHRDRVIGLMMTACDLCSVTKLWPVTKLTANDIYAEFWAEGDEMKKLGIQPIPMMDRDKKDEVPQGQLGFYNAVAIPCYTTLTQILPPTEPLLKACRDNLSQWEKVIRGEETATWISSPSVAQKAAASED
T8 sequence (P10635 whole entry): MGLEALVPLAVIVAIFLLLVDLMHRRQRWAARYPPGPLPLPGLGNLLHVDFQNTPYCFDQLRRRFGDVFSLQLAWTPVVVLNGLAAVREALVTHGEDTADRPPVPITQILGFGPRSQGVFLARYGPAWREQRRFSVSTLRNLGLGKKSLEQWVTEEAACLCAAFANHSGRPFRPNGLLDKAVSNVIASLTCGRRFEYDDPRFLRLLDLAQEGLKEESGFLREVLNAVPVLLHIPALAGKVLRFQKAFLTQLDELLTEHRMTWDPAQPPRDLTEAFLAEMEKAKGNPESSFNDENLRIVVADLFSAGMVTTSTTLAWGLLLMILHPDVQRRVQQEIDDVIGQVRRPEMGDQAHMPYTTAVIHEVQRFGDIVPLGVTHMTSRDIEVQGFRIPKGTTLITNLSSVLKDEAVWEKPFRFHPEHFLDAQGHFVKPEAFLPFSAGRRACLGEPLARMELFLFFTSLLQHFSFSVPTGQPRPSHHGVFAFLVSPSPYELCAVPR
T4 sequence (P33261 whole entry): as the sequence (P33261 whole entry) above
T7 sequence (P10635 whole entry): as the sequence (P10635 whole entry) above
Chain of PDE2A1 (O00408 whole entry): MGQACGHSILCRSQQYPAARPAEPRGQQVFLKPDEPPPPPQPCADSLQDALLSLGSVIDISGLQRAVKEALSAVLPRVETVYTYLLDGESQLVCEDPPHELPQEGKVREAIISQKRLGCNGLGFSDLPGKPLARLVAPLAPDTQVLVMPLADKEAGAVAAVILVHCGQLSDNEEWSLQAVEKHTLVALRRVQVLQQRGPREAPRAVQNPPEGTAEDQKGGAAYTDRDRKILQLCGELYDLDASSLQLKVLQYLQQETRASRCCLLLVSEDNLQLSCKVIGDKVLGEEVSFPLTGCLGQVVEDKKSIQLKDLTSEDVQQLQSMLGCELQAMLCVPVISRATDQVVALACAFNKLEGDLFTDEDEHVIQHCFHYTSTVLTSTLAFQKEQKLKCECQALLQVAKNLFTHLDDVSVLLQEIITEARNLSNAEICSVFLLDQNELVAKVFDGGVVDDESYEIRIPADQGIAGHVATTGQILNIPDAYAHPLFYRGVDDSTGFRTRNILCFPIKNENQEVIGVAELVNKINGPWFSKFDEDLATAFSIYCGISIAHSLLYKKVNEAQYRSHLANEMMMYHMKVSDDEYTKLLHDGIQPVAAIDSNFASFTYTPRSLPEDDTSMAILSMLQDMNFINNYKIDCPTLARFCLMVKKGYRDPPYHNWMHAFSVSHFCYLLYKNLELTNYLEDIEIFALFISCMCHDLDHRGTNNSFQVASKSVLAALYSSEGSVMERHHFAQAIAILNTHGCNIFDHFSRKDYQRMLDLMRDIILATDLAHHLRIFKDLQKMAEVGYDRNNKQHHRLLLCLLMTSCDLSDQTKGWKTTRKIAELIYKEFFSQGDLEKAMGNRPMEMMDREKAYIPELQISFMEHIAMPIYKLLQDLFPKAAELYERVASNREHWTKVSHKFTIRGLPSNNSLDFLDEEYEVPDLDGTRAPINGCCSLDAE

For `Cc1nc2c(N3CCOCC3)ncnc2n1Cc1ccc(-c2cncnc2)cc1`, the inhibition [1] was “Active”, the inhibition at 20 min, 10 µM [2] was 90% and the TDI [3] was “Not Active”. The half-life at 1 µM [4] was 69.3 min, the IC50 [5] was 76 nM and the inhibition [6] was “inactive”. The TDI [7] was “Not Active”, the inhibition at 20 min, 10 µM [8] was 10% and the inhibition at 20 min, 10 µM [9] was 12%. The inhibition at 20 min, 10 µM [10] was 20%, the inhibition [11] was “Active” and the half-life at 1 µM [12] was 49.5 min. For the same compound, the TDI [13] was “Not Active”, the inhibition at 0.5 h, 1 µM [14] was 4% and the TDI [15] was “Not Active”. For the same compound, the inhibition at 20 min, 10 µM [16] was 22%, the inhibition [17] was 97% and the inhibition [18] was “inactive”. For the same compound, the inhibition at 20 min, 10 µM [19] was 30%.
`Cc1cc(-c2ccc(Cn3c(C)nc4c(N5CCOCC5)ncnc43)cc2)ccn1` gave an inhibition at 20 min, 10 µM [2] of 70%, an inhibition at 20 min, 10 µM [20] of 18% and a half-life at 1 µM [4] of 23.9 min. The IC50 [5] was 56 nM, the inhibition at 20 min, 10 µM [21] was 21% and the inhibition at 20 min, 10 µM [8] was 30%. For the same compound, the inhibition at 20 min, 10 µM [9] was 34%, the TDI [22] was “Not Active” and the half-life at 1 µM [12] was 18.2 min. It also gave an inhibition at 20 min, 10 µM [23] of 6%, an inhibition at 20 min, 10 µM [24] of 10% and an inhibition at 20 min, 10 µM [16] of 12%. For the same compound, the inhibition [17] was 98% and the inhibition at 20 min, 10 µM [19] was 60%.
In the case of `Cc1ccc(-c2ccc(Cn3cnc4c(N5CCOCC5)ncnc43)cc2)cc1`, the TDI [25] is reported as “Not Active”, the inhibition at 20 min, 10 µM [20] is reported as 30% and the half-life at 1 µM [4] is reported as 49.5 min. For the same compound, the IC50 [5] was 75 nM, the inhibition at 20 min, 10 µM [21] was 44% and the inhibition at 20 min, 10 µM [8] was 20%. The inhibition at 20 min, 10 µM [9] was 12%, the TDI [22] was “Not Active” and the half-life at 1 µM [12] was 22.4 min. The inhibition at 20 min, 10 µM [23] was 6%, the TDI [15] was “Not Active” and the TDI [26] was “Not Active”. For the same compound, the inhibition [17] was 97% and the TDI [27] was “Not Active”.
